From ChEMBL document CHEMBL3792293, “A synthetic 2,3-diarylindole induces cell death via apoptosis and autophagy in A549 lung cancer cells” (Bioorg Med Chem Lett, 2016)
Calls of active or inactive are those of the source. The calls are words filed in the database; no cut-off is given here.

Legend:
A549 [1] = experiment: Cytotoxicity against human A549 cells assessed as reduction in cell viability after 72 hrs by MTT assay; assay type: functional, cell-based
Outline: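 MTT viability screen in A549 cells with 72 h compound exposure; value reported as IC50.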

A549 [2] = experiment: Induction of cell morphological changes in human A549 cells at 10 to 100 uM after 3 hrs; assay type: functional, cell-based
A549 [3] = experiment: Induction of autophagy in human A549 cells after 6 to 24 hrs by MDC-staining based fluorescence imaging analysis; assay type: functional, cell-based
Outline: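 Autophagic vacuoles stained with monodansylcadaverine (MDC). Imaging was done after 24 h at 10, 50 or 100 μM. Relative fluorescence (Ex/Em 335/512 nm) was measured after 6 h at 6.2–100 μM.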

A549 [4] = experiment: Induction of apoptosis in human A549 cells assessed as viable cells at 100 uM after 24 hrs by Annexin V/7-AAD staining based flow cytometry (reference value: 89.95%); assay type: functional; settings: A549, 24 h, read-out: Activity
A549 [5] = experiment: Induction of apoptosis in human A549 cells assessed as viable cells at 10 uM after 24 hrs by Annexin V/7-AAD staining based flow cytometry (reference value: 89.95%); assay type: functional; settings: A549, 24 h, read-out: Activity
A549 [6] = experiment: Induction of apoptosis in human A549 cells assessed as increase in apoptotic cells at 10 to 100 uM after 24 hrs by Annexin V/7-AAD staining based flow cytometry in presence of autophagy inhibitor bafilomycin A1; assay type: functional, cell-based
Outline: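 A549 cells treated 24 h at 10, 50 or 100 μM with or without 10 nM bafilomycin A1. Apoptosis was read by Annexin-V/7AAD on a Muse Cell Analyzer. Values are means of three independent experiments with SD, and significance was tested against control and between ± Baf.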

A549 [7] = experiment: Induction of apoptosis in human A549 cells assessed as late apoptotic cells at 100 uM after 24 hrs by Annexin V/7-AAD staining based flow cytometry (reference value: 1.5%); assay type: functional
A549 [8] = experiment: Induction of autophagy in human A549 cells assessed as increase in LC3-2 level at 10 to 100 uM after 24 hrs by Western blot analysis; assay type: functional, cell-based
Outline: (§1)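 A549 cells exposed 24 h to 10, 50 or 100 μM, then harvested and analysed by Western blot for cleaved PARP and for LC3-II conversion.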

A549 [9] = experiment: Induction of apoptosis in human A549 cells assessed as dead cells at 10 uM after 24 hrs by Annexin V/7-AAD staining based flow cytometry relative to control; assay type: functional
Outline: (§2)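 A549 cells exposed for 24 h at 10, 50 or 100 μM, then stained with Annexin-V and 7AAD (Annexin-V and Dead Cell assay kit). Dead and apoptotic populations were counted by flow cytometry on a Muse Cell Analyzer and compared with untreated control. Values are averages of three independent experiments with SD.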

A549 [10] = experiment: Induction of apoptosis in human A549 cells assessed as late apoptotic cells at 50 uM after 24 hrs by Annexin V/7-AAD staining based flow cytometry (reference value: 1.5%); assay type: functional
A549 [11] = experiment: Induction of apoptosis in human A549 cells assessed as early apoptotic cells at 50 uM after 24 hrs by Annexin V/7-AAD staining based flow cytometry (reference value: 8.55%); assay type: functional
A549 [12] = experiment: Induction of autophagy in human A549 cells at 10 to 100 uM after 24 hrs by MDC-staining based fluorescence imaging analysis in presence of autophagy inhibitor bafilomycin A1; assay type: functional, cell-based
Outline: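 A549 cells co-treated 24 h with 10, 50 or 100 μM plus or minus 10 nM bafilomycin A1. Autophagy was quantified by MDC staining fluorescence. Values are means of three independent experiments with SD.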

A549 [13] = experiment: Induction of apoptosis in human A549 cells assessed as viable cells at 50 uM after 24 hrs by Annexin V/7-AAD staining based flow cytometry (reference value: 89.95%); assay type: functional; settings: A549, 24 h, read-out: Activity
A549 [14] = experiment: Induction of morphological changes in human A549 cells assessed as increase in vacuole appearance at 10 to 100 uM after 24 hrs; assay type: functional, cell-based
Outline: (§3)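 A549 cells treated 24 h at 10, 50 or 100 μM, then photographed to assess rounding and vacuole appearance.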

A549 [15] = experiment: Induction of apoptosis in human A549 cells assessed as increase in PARP cleavage after 24 hrs by Western blot analysis; assay type: functional, cell-based; outline: as §1
A549 [16] = experiment: Induction of apoptosis in human A549 cells assessed as early apoptotic cells at 100 uM after 24 hrs by Annexin V/7-AAD staining based flow cytometry (reference value: 8.55%); assay type: functional
A549 [17] = experiment: Induction of apoptosis in human A549 cells assessed as late apoptotic cells at 10 uM after 24 hrs by Annexin V/7-AAD staining based flow cytometry (reference value: 1.5%); assay type: functional
A549 [18] = experiment: Induction of morphological changes in human A549 cells assessed as appearance of rounded cell at 10 to 100 uM after 24 hrs; assay type: functional, cell-based; outline: as §3
A549 [19] = experiment: Induction of apoptosis in human A549 cells assessed as early apoptotic cells at 10 uM after 24 hrs by Annexin V/7-AAD staining based flow cytometry (reference value: 8.55%); assay type: functional
A549 [20] = experiment: Induction of apoptosis in human A549 cells assessed as dead cells at 50 uM after 24 hrs by Annexin V/7-AAD staining based flow cytometry relative to control; assay type: functional; outline: as §2
A549 [21] = experiment: Induction of apoptosis in human A549 cells assessed as dead cells at 100 uM after 24 hrs by Annexin V/7-AAD staining based flow cytometry relative to control; assay type: functional; outline: as §2
[22] = Homo sapiens, A549, 72 h, read-out: IC50

## Nc1ccc(-c2c(-c3ccccc3)[nH]c3ccccc23)cc1
A549 [1]; [22]
  IC50: 83.4 µM

## O=[N+]([O-])c1ccc(-c2[nH]c3ccccc3c2-c2ccccc2)cc1
A549 [1]; [22]
  IC50: 24.8 µM

## COC(=O)c1ccc(-c2[nH]c3ccccc3c2-c2ccccc2)cc1
A549 [1]; a549
  IC50: ND(Insoluble)

## O=[N+]([O-])c1ccc(-c2c(-c3ccccc3)[nH]c3ccccc23)cc1
A549 [1]; [22]
  IC50: 38.4 µM

## N#Cc1ccc(-c2c(-c3ccccc3)[nH]c3ccccc23)cc1
A549 [1]; [22]
  IC50: 18.3 µM

## c1ccc(-c2[nH]c3ccccc3c2-c2ccccc2)cc1
A549 [1]; [22]
  IC50: 58.7 µM

## CC(=O)Nc1ccc(-c2c(-c3ccccc3)[nH]c3ccccc23)cc1
A549 [1]; a549
  IC50: ND(Insoluble)

## COc1ccc(-c2c(-c3ccccc3)[nH]c3ccccc23)cc1
A549 [1]; [22]
  IC50: 30 µM

## COc1ccc(-c2[nH]c3ccccc3c2-c2ccccc2)cc1
A549 [1]; [22]
  IC50: 288 µM

## Nc1ccc(-c2[nH]c3ccccc3c2-c2ccccc2)cc1
A549 [1]; [22]
  IC50: 54.7 µM

## CC(=O)Nc1ccc(-c2[nH]c3ccccc3c2-c2ccccc2)cc1
A549 [1]; a549
  IC50: ND(Insoluble)

## N#Cc1ccc(-c2[nH]c3ccccc3c2-c2ccccc2)cc1
A549 [1]; [22]
  IC50: 15 µM

## COC(=O)c1ccc(-c2c(-c3ccccc3)[nH]c3ccccc23)cc1
A549 [2]
  Activity: Active
A549 [3]
  Activity: Dose-dependent effect
A549 [4]
  viability at 100 µM: 50.5%
A549 [5]
  viability at 10 µM: 82.8%
A549 [6]
  Activity: inactive
A549 [7]
  Activity: 39.7%
A549 [8]
  Activity: Active
A549 [9]
  Activity: 0.4%
A549 [10]
  Activity: 7.75%
A549 [11]
  Activity: 17.45%
A549 [12]
  Activity: inactive
A549 [13]
  viability at 50 µM: 74.5%
A549 [14]
  Activity: Active
A549 [15]
  Activity: Dose-dependent effect
A549 [16]
  Activity: 9.7%
A549 [1]; [22]
  IC50: 5.17 µM
A549 [17]
  Activity: 2.8%
A549 [18]
  Activity: Active
A549 [19]
  Activity: 14%
A549 [20]
  Activity: 0.25%
A549 [21]
  Activity: 0.15%
